Wee1 stabilizer = Wee1 degradation inhibitors, primary screen, cell-based, HeLa, Wee1K328M-luciferase, luminescence; HeLa Luc-Wee1K328M stability; 100% = proteasome inhibitor MG132 effect; 220,000 tested, 1.2% active; reporter increase, % at 5 µM; AID 1321, 2008;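 active means activation above the mean of all tested compounds plus 3 SD, set per screening run, cut at about 8.8% in these data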;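 further: cells exposed to compound for 20 h before luminescence read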
Arbovirus anti = antivirals against arbovirus infection, primary screen, cell-based, full library, 10K replicate subset | 200,000 tested, 0.37% active | arbovirus infection cell-based antiviral screen | inhibition, % at 10 µM; in the data active means inhibition above about 30%
p97 inhibitor = inhibitors of human p97 ATPase, primary screen, biochemical; 220,000 tested, 0.42% active; recombinant p97 ATPase, Kinase-Glo ATP luminescence, 3 h; AID 1481, 2009; inhibition, % at 8 µM; Transitional endoplasmic reticulum ATPase (Homo sapiens), P55072; in the data active means inhibition above about 15%
Target sequence (P55072 whole entry, looked up): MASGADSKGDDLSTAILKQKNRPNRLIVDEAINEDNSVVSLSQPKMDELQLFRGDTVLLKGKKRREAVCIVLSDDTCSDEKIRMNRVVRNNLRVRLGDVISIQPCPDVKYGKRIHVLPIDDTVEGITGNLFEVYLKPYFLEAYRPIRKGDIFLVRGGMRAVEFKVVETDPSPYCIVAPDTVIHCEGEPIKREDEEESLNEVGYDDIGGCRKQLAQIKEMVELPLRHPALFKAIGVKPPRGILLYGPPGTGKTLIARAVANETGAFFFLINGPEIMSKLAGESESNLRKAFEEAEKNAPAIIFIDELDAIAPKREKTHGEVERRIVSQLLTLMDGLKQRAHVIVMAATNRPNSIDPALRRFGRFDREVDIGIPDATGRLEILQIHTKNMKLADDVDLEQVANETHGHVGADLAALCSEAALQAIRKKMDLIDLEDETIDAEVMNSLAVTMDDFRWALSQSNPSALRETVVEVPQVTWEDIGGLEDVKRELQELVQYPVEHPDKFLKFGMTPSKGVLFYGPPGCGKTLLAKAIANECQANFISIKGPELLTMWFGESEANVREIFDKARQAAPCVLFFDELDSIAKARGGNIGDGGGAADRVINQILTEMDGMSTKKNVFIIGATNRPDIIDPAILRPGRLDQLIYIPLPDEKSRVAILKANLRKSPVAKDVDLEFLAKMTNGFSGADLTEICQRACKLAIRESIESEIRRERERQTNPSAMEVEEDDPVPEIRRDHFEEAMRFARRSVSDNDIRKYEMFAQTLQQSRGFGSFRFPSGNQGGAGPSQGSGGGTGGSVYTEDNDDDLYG
Redox H2O2 prof = compounds producing H2O2 with reducing agent – biochemical, NIH compound library profiling, artefact control for MLSCN library redox annotation, primary screen. 200,000 tested, 0.03% active. activation, % at 10 µM. DTT-dependent redox cycling H2O2, phenol red/HRP absorbance; 100% = 100 µM peroxide control, 0% = buffer. AID 878, 2007;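 active means activation of at least 50% relative to the plate's high and low controls in the primary single-dose screen; inactive means activation below 50%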;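 further: compound incubated with DTT at 0.8 mM final as the reducing agent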
RBBP9 inhibitor = human RBBP9 inhibitors, primary screen, biochemical, fluorescence polarization, FP-Rh probe, HTS; 220,000 tested, 0.2% active; recombinant RBBP9; AID 1515, 2009; Serine hydrolase RBBP9 (Homo sapiens), O75884; inhibition, % at 7.94 µM;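 active means inhibition above the campaign mean of all tested compounds plus 3 SD, cut at about 14% in these data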
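Test system: recombinant human RBBP9. Quantity: 2.5 µM RBBP9 dispensing solution, before mixing. Detection: FP readout at 525/598 nm. Reagent: Serine-hydrolase probe FP-Rh, 375 nM pre-mixing. Measure: % inhibition. Control set: DMSO-treated enzyme wells and wells lacking RBBP9. Buffer or medium: Tris-NaCl-Pluronic buffer, pH 8.0. Times: preincubation 30 min plus labeling 45 min at 25 °C.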
PKD1 inh = inhibitors of human PKD1 kinase, biochemical, fluorescence polarization; Serine/threonine-protein kinase D1 (Homo sapiens), Q15139; PKD1 kinase fluorescence polarization assay; inhibition, % (concentration not given with the values); 200,000 tested, 0.056% active; in the data active means inhibition above about 50%
A number is an active result; n = inactive; x = no result given. A selection: hits, their analogues and other compounds. The true share with any hit is near 2.2%.

SMILES	Wee1 stabilizer	Arbovirus anti	p97 inhibitor	Redox H2O2 prof	RBBP9 inhibitor	PKD1 inh
CCOc1ccccc1NC(=O)Cn1nnc(-c2ccc(OCC)c(OCC)c2)n1	n	n	n	n	n	n
O=C(Nc1ccccc1C(=O)N1CCCC1)C1COc2ccccc2O1 (stereo unspecified)	n	n	n	n	n	66
COC(=O)c1ccc(CSc2nc3ccc(S(=O)(=O)N4CCOCC4)cc3[nH]2)cc1	n	n	n	n	n	n
Cn1c(=O)c(=O)n(C)c2cc(S(=O)(=O)N3CCOCC3)ccc21	12	n	n	n	n	n
N#C/C(=C(/O)CSc1ccccc1C(=O)O)c1nc2ccccc2s1	n	n	16	n	n	n
COc1ccc(CCNC(=O)CCCCCNc2nc(=S)[nH]c3ccccc23)cc1OC	10.1	n	n	n	n	n
C/C(=N\OCC(=O)Nc1ccc(F)c(F)c1F)c1cc2ccccc2o1	n	n	n	n	n	n
COC(=O)c1cccc(NC(=O)CCc2cc(OC)c(OC)c(OC)c2)c1	n	n	n	x	n	n
O=C1NCCN1C(=O)c1cccc(Cl)c1	12	n	n	n	n	n
CCOc1ccc2nc(NC(=O)CSc3nc(-c4ccccc4)c(C#N)c(=O)[nH]3)sc2c1	n	62	n	n	n	n
C=CCSc1nnc(NC(=O)CSc2nc3ccccc3o2)s1	n	36.4	n	n	n	n
C=CCNC(=O)c1onc(CSc2ccc(C(C)C)cc2)c1C(=O)O	n	35.5	n	n	n	n
Cc1cccc(-n2c(=O)c3c4c(sc3n3c(=S)[nH]nc23)CCC4)c1	n	33.9	n	n	n	n
COc1ccc(C(=O)Nc2nc3ccccc3[nH]2)cc1OC	n	n	n	n	n	n
O=C(Nc1nc(COc2ccccc2)cs1)C1CCC1	9.3	n	n	n	n	n
Cc1ccccc1/C=N/Nc1nc2ccccc2[nH]1	n	n	n	n	n	n
COc1cc2nc(/C=C/c3cc(OC)c(OC)c(OC)c3)sc2cc1SC	9.7	n	n	n	n	n
Cc1ccc(S(=O)(=O)C(C#N)c2nc3ccccc3nc2N2CCCC2)cc1 (stereo unspecified)	n	n	20	n	n	n
Fc1ccc(N/N=C/C=C/c2ccccc2)c(F)c1	10	n	n	n	n	n
CC(C)N1CCN(Cc2cccn2-c2cccnc2)CC1CCO (stereo unspecified)	9.6	n	n	n	n	n
CCOc1ccc(Br)cc1S(=O)(=O)NC(=O)c1ccccc1	n	n	n	n	n	n
CCOC(=O)c1cc(CC)sc1/N=C/C1C(=O)CCCC1=O	n	n	n	n	n	n
COc1ccc(C(=O)N2CCN(C(C)=O)CC2)cc1S(=O)(=O)N1CCOCC1	n	n	n	n	n	n
O=C(CN1C(=O)c2ccccc2C1=O)Nc1ccc(Cl)cn1	10	n	n	n	n	n
O=C(OCc1ccccc1)c1cccc(-c2nnc(-c3ccccc3)o2)c1	n	n	n	n	n	n
SMILES	Wee1 stabilizer	Arbovirus anti	p97 inhibitor	Redox H2O2 prof	RBBP9 inhibitor	PKD1 inh
Cc1[nH]c2ccccc2c1CCNC(=O)c1ccc2c(c1[N+](=O)[O-])C(=O)c1ccccc1C2=O	n	n	n	n	n	n
COc1ccc(Cl)cc1C(=O)NNC(=O)C1COc2ccccc2O1 (stereo unspecified)	n	n	n	n	n	n
CC(=O)NC1CCC(C(=O)O)(c2ccccc2)C1 (stereo unspecified)	9.3	n	n	n	n	n
CCN(C(=O)COC(=O)c1cc(-c2ccccc2)nn1-c1ccccc1)C1CCS(=O)(=O)C1 (stereo unspecified)	10	n	n	n	n	n
CC12COC3(C(=O)Nc4ccc5ccccc5c4)CC1CCC32C (stereo unspecified)	9.3	n	n	n	n	n
CCSc1nnc(NC(=O)COc2ccccc2[N+](=O)[O-])s1	n	n	n	n	n	n
CCn1c(COc2ccc(OC)cc2)nnc1SCc1nc2ccccc2c(=O)[nH]1	9.8	n	n	n	n	n
Clc1cccc(N2CCN(Cc3nc(-c4ccccc4)no3)CC2)c1	n	33	n	n	n	n
O=c1/c(=C/c2ccc(O)cc2)sc2n1CCCN=2	n	46.8	n	n	n	n
O=C1NC(=Nc2ccc(Cl)cc2)SC1Cc1cc(Cl)ccc1Cl (stereo unspecified)	9.0	n	n	n	n	n
CCOC(=O)c1c(NC(=O)CSc2ccccc2C(=O)O)sc(C)c1C	n	33	n	n	n	n
Cc1ccc(NC(=S)Nc2ccccn2)c(C)c1	n	x	n	x	n	x
CC(=O)/C=C(\C)N=Nc1c(O)[nH]c2ccccc12	n	x	n	x	n	x
O=C(NCCCN1CCCC1)C1CCN(C(=O)c2cc3sccc3n2Cc2ccc(F)cc2)CC1	n	n	n	n	n	n
CS(=O)(=O)c1cnc2c(S(=O)(=O)c3ccccc3)cnn2c1N	8.8	n	n	n	n	n
O=C(CCC(=O)N1CCN(c2ccccc2)CC1)Nc1nnc(C2CCCCC2)s1	n	x	n	x	n	x
Cc1nc2ccccc2nc1OCc1ccc([N+](=O)[O-])cc1	10.1	n	n	n	n	n
O=C(c1ccc(F)cc1)N1CCN(c2ccc([N+](=O)[O-])cc2-n2cccc2)CC1	n	x	n	x	n	x
COc1ccc(CNc2ncnc3c2[nH]c2cc(OC)c(OC)cc23)cc1	n	x	n	x	n	x
Cc1ccc(-c2csc(NC(=O)c3cccc(S(=O)(=O)N4CCN(C)CC4)c3)n2)cc1	n	35	n	n	n	n
Nc1[nH]c(N=NC(=O)c2ccccc2)c2ccccc12	10.1	n	n	n	n	n
COc1cccc(C2CC(C(F)(F)F)n3ncc(C(=O)NC(C)(C)C)c3N2)c1 (stereo unspecified)	n	n	n	n	n	n
Cc1cccc(NC(=O)/C(C#N)=C\c2ccc(C(=O)O)cc2)c1	n	n	n	n	n	n
CCOC(=O)c1cc(=O)n2nc(-c3ccccc3F)nc2s1	n	n	15.9	n	n	n
NC(=O)COc1ccc(-n2cnnn2)cc1	n	n	n	n	n	n
CCn1cc(C2=NOC(C(=O)Nc3cc(C)nn3-c3ccccc3)C2)c(C)n1 (stereo unspecified)	n	n	n	n	n	n
COc1cc(C(=O)OCCNC(=O)c2ccncc2)cc(OC)c1OC	n	n	n	n	n	n
COc1ccccc1CNC(=O)CCS(=O)(=O)c1cccc2nonc12	9.8	n	n	n	n	n
CCn1c(CSCc2ccccc2)n[nH]c1=S	9.1	n	n	n	n	n
